APJ agonist: agonists of human apelin receptor APJ, primary screen, CHO-K1 cells, PathHunter beta-arrestin, luminescence; P35414; 0% DMSO wells, 100% apelin; activation, % at 20 µM; hit rate 0.11% among 330,000;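 active means activation more than six SD over the plate average, tested at 20 µM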
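Assay system: CHO-K1 cells stably expressing ProLink-tagged human APJ and arrestin–beta-gal acceptor. Compound dosing: 20 µM single point, 1% DMSO. Times: 16-18 h seeding, 90 min dark compound exposure, 60 min detection. Detection: beta-gal luminescence. Evaluation: APJ–arrestin association signal. Controls: negative DMSO alone, positive Apelin-13 at 10 nM.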
CCR6 antagonist: CCR6 receptor antagonists, primary screen, cell-based, CHO-K1, luminescence, beta-arrestin, uHTS | C-C chemokine receptor type 6 (Homo sapiens), P51684 | CHO-K1 CCR6 PathHunter beta-arrestin, CCL20-stimulated | inhibition, % at 20 µM | hit rate 0.49% among 340,000 | AID 493098, 2011;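 active means compounds whose inhibition of the agonist-driven luminescence signal at 20 µM reaches about 50%, limit read from the data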;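 further: cells stimulated with CCL20 at 14 nM final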
Target sequence (P51684 whole entry, looked up): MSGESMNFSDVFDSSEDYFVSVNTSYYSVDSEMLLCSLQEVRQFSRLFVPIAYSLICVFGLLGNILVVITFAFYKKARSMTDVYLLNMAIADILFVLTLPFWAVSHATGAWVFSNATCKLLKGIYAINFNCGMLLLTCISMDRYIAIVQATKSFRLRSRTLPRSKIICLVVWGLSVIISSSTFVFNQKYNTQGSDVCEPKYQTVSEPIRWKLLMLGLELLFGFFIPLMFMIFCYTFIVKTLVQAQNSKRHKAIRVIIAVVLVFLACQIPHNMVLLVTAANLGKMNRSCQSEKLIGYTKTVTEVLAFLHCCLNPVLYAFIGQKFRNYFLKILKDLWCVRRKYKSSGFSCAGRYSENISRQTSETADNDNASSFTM
iPSC survival up: enhancers of single-cell hiPSC survival, primary screen, ATPlite luminescence; 100% = ROCK inhibitor wells, 0% = DMSO; survival enhancement, % at 20 µM; hit rate 0.044% among 360,000; in the data active means survival enhancement above about 18%;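 further: cells exposed to compounds for 16 hours before the ATP read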
APJ antag: antagonists of human apelin receptor APJ, primary screen, CHO-K1 cells, beta-arrestin complementation, luminescence | AID 2521, 2010 | P35414 | hit rate 0.32% among 330,000 | inhibition, % at 20 µM;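 active means inhibition above about 40% at 20 µM, limit read from the data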;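 further: cells challenged with 10 nM apelin-13 agonist together with compound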
CXCR6 block: CXCR6 receptor inhibitors, primary screen, cell-based, beta-arrestin, luminescence, CHO-K1 PathHunter, 1536-well. C-X-C chemokine receptor type 6 (Homo sapiens), O00574. inhibition, % at 20 µM. hit rate 0.36% among 360,000. AID 602244, 2012; in the data active means inhibition above about 34%, passing the limit was not always enough;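 further: antagonist mode with CXCL16 agonist at 10 nM final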
Target sequence (O00574 whole entry, looked up): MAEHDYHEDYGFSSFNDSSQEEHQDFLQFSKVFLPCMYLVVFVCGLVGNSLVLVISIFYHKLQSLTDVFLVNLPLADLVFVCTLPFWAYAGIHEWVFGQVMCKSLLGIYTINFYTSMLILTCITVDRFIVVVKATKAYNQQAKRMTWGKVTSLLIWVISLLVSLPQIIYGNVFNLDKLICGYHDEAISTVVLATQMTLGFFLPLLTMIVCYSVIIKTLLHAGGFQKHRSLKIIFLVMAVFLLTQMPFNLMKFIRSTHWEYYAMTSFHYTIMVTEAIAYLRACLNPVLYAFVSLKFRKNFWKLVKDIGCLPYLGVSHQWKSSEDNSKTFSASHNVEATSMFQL
EBI2 antag: EBI2 receptor antagonists, beta-arrestin recruitment, primary screen, cell-based, luminescence, 7a,25-OHC stimulation, uHTS | G-protein coupled receptor 183 (Homo sapiens), P32249 | 7a,25-OHC stimulated | hit rate 0.81% among 360,000 | AID 651636, 2012 | inhibition, % at 5 µM; in the data active means inhibition above about 38%;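 further: enzyme fragment complementation signal reports receptor beta-arrestin coupling in cells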
EBI2 conf: EBI2 antagonist hit retest, beta-arrestin, confirmation, cell-based, single concentration, luminescence, 7a,25-OHC stimulation | shares compounds with EBI2 antag | 7a,25-OHC antagonism | inhibition, % at 5 µM | hit rate 29% among 2,400 | AID 651997, 2013;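 active means inhibition of at least 50%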
EBI2 agonist: EBI2 agonist activity of antagonist hits, confirmation, counter-screen for EBI2 antagonist project, cell-based, single concentration, agonist mode, luminescence. activation, % at 5 µM. 2,400 tested, under 10 active. EBI2-expressing cells, 60 min; 0% vehicle, 100% 7α,25-dihydroxycholesterol control. shares compounds with EBI2 antag;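 active means activation of at least 50%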
bGal cs: E. coli beta-galactosidase enzyme inhibition, confirmation, counter-screen for EBI2 antagonist project, biochemical, luminescence, single concentration; shares compounds with EBI2 antag; purified beta-galactosidase, luminescent Galacton Star, 15 min; hit rate 1% among 2,400; AID 652176, 2013; inhibition, % at 5 µM;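 active means replicate-average signal at least 3 plate SD below neutral wells, shown as high inhibition, flagging enzyme-inhibiting false positives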;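 further: higher means stronger loss of beta-gal luminescence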
Large screens that a line does not name were inactive (follow-up assays come after a bar, where shown). The list is not random: actives were taken first. Their share in the collection is about 1.5%.

O=C(Nc1cccc(S(=O)(=O)N2CCCCCC2)c1)C1CCN(C(=O)c2ccc(Cl)cc2)CC1	EBI2 antag 52.1 | EBI2 conf inactive | EBI2 agonist inactive | bGal cs inactive
O=C(CNC(=O)c1ccc(S(=O)(=O)N2CCCC2)cc1)N/N=C/c1ccc(Cl)cc1	EBI2 antag 60 | EBI2 conf inactive | EBI2 agonist inactive | bGal cs inactive
CC(=O)NC(=S)Nc1cccc2c(C)cc(C)nc12	none
COc1ccc(-c2cc3nc(-c4ccccc4)cc(N4CCN(C(C)=O)CC4)n3n2)cc1	EBI2 antag 46 (no result: APJ agonist, CCR6 antagonist, APJ antag) | EBI2 conf inactive | EBI2 agonist inactive | bGal cs inactive
COc1cc(C=NO)nc(-c2ccccn2)c1	none (no result: APJ agonist, APJ antag)
CCCn1c(N2CCN(C(=O)/C=C/C(=O)O)CC2)nc2ccccc21	none
O=C(Nc1ccc(Cl)cc1)N1CCC(c2ccccc2)C1 (stereo not drawn)	EBI2 antag 87 | EBI2 conf 55 | EBI2 agonist inactive | bGal cs inactive
C(=C\c1nccc2c1[nH]c1ccccc12)/c1ccccc1	EBI2 antag 55 | EBI2 conf inactive | EBI2 agonist inactive | bGal cs inactive
O=C1C=C(c2cc(F)ccc2F)C[C@@H](c2ccc(Cl)cc2)C1	none
COc1ccc(CCN2CC(C(=O)N(C)Cc3ccccn3)CCC2=O)cc1 (stereo not drawn)	none (no result: APJ agonist, CCR6 antagonist, APJ antag)
O=C(COc1ccc(F)cc1)N1CCC(Cc2ccccc2)CC1	EBI2 antag 74 | EBI2 conf 50 | EBI2 agonist inactive | bGal cs inactive
Cc1ccc(Cl)cc1N1CCN(C(=O)Cc2c(C(=O)O)[nH]c3ccccc23)CC1	none
COc1ccc(C)cc1N=Nc1ccc(O)c2ncccc12	none (no result: APJ agonist, APJ antag)
O=C(NCc1ccccn1)c1cc(S(=O)(=O)N2CCCCC2)ccc1Cl	none
O=c1[nH]c2ccccc2nc1/C=C/c1ccccc1	none
CCOC(=O)N1CCN(C(=O)COc2ccc(Cl)cc2)CC1	EBI2 antag 83 | EBI2 conf 55 | EBI2 agonist inactive | bGal cs inactive
COc1ccccc1/C=N/NC(=O)NC12CC3CC(CC(C3)C1)C2	EBI2 antag 47.4 | EBI2 conf inactive | EBI2 agonist inactive | bGal cs inactive
CCSC1(SCC)N=C(N)C2(C#N)C(c3ccccc3)NC3=C(CCC3)C12C#N (stereo not drawn)	none
O=C(c1cc(=O)c2ccccc2o1)N1CCN(c2cccc(Cl)c2)CC1	EBI2 antag 51 | EBI2 conf inactive | EBI2 agonist inactive | bGal cs inactive
Cc1ccc(/C=C\c2nccc3c2[nH]c2ccccc23)cc1	EBI2 antag 74 | EBI2 conf inactive | EBI2 agonist inactive | bGal cs inactive
Cn1nnc2c[n+](CC(=O)c3ccc(Cl)cc3)cc(Br)c21	none
CSCCC(c1nnnn1-c1c(C)cccc1C)N1CCN(C/C=C/c2ccccc2)CC1 (stereo not drawn)	EBI2 antag 53 (no result: APJ agonist, CCR6 antagonist, APJ antag) | EBI2 conf inactive | EBI2 agonist inactive | bGal cs inactive
CCc1ccc(NC(=S)Nc2cccc(OC)c2)cc1	EBI2 antag 50 | EBI2 conf inactive | EBI2 agonist inactive | bGal cs inactive
O=C(NCCc1ccccc1)c1oc2ccccc2c1COc1ccccc1	EBI2 antag 45 (no result: APJ agonist, APJ antag) | EBI2 conf inactive | EBI2 agonist inactive | bGal cs inactive
CCC(c1nnnn1-c1c(C)cccc1C)N1CCN(C/C=C/c2ccccc2)CC1 (stereo not drawn)	EBI2 antag 58 (no result: APJ agonist, CCR6 antagonist, APJ antag) | EBI2 conf inactive | EBI2 agonist inactive | bGal cs inactive
Cc1csc(=O)n1CCC(=O)OCC(=O)Nc1ccc(Cl)cn1	none
COc1ccccc1C(=O)N1CCCN(C(=O)c2ccccc2OC)CC1	none
CN(Cc1ccccc1)C(=O)c1nc[nH]c1C(=O)N(C)Cc1ccccc1	none
Cc1ccc(Nc2nnc(SC(C)C(=O)NCC3CCCO3)s2)cc1C (stereo not drawn)	EBI2 antag 46 | EBI2 conf inactive | EBI2 agonist inactive | bGal cs inactive
CN(Cc1ccco1)S(=O)(=O)c1cc(F)ccc1CN1C(=O)c2cccnc2C1=O	none
COc1ccc(NC(=O)CCN2CCN(S(=O)(=O)c3ccc(OC)cc3)CC2)cc1	none
C=CCOc1ccc(/C=C/C(=O)N2CCCN(S(=O)(=O)c3c(C)noc3C)CC2)cc1	EBI2 antag 62.8 | EBI2 conf inactive | EBI2 agonist inactive | bGal cs inactive
CCN1CCN(C(=O)/C=C/c2ccc(OC)c(OC)c2)CC1	none
CCOc1ccc(NC(=S)Nc2cccc3cnccc23)cc1	EBI2 antag 66 | EBI2 conf inactive | EBI2 agonist inactive | bGal cs inactive
COc1ccc(CCN2CC(C(=O)N(C)Cc3ccc(C)o3)CCC2=O)cc1 (stereo not drawn)	EBI2 antag 45 | EBI2 conf inactive | EBI2 agonist inactive | bGal cs inactive
COc1ccc(-c2noc(CSc3nnc(Cc4ccccc4)n3-c3ccc(Cl)cc3)n2)cc1	EBI2 antag 38.9 | EBI2 conf inactive | EBI2 agonist inactive | bGal cs inactive
COc1cccc(-c2cc(C(=O)N3CCN(C(c4ccccc4)c4ccccc4)CC3)no2)c1	EBI2 antag 87 | EBI2 conf 81 | EBI2 agonist inactive | bGal cs inactive
O=C(Nc1cccc([N+](=O)[O-])c1)Nc1cccc([N+](=O)[O-])c1	none
NC(=O)C1(Nc2ccc(C(=O)O)cc2)CCCC1	none (no result: APJ agonist, APJ antag)
O=C(CCc1ccc(S(=O)(=O)N2CCOCC2)cc1)N1CCCC1	none
Cc1cccc(NC(=O)C2CCN(C(=O)c3ccc(Cl)cc3)CC2)n1	EBI2 antag 46.2 | EBI2 conf inactive | EBI2 agonist inactive | bGal cs inactive
COc1ccc(OC)c(N(CC(=O)N2CCCC2)S(C)(=O)=O)c1	none
COCCCN1C(=O)c2ccc(C(=O)Nc3ccccc3OC)cc2C1=O	none

High-throughput results deposited in PubChem BioAssay by Sanford-Burnham Center for Chemical Genomics.
